Assay results gathered from unrelated publications.
Lines come from different studies, so protocols differ.
Observed: cell growth or viability

| SMILES | cell line | assay | setting | IC50 |
| --- | --- | --- | --- | --- |
| O=C(Nc1ccc2[nH]ncc2c1)c1cccc(NC(=O)c2cc(C(F)(F)F)ccc2F)c1 | KM12 | ATP luminescence | 72 h | 26.8 µM |
| O=C1NC(=NCc2cccs2)S/C1=C\c1ccc2ncccc2c1 | SR |  |  | 0.372 µM |
| O=C(Nc1ccc(Br)cc1)Nc1cccc(C(=O)Nc2ccc3[nH]ncc3c2)c1 | KM12 | ATP luminescence | 72 h | > 50 µM |
| Cc1cc(Nc2ncc(Cl)c(Nc3ccccc3S(=O)(=O)C(C)C)n2)c(OC(C)C)cc1C1CCNCC1 | Rh41 |  | 72 h | 0.35 µM |
| CCCCC[C@H](O)CC(=O)CCc1ccc(O)c(OC)c1 | COR-L23 | SRB |  | 199 µM |
| CC(C)C[C@H](NC(=O)[C@H](Cc1ccccc1)NC(=O)c1cnccn1)B(O)O | NCI-H2110 | ATP luminescence |  | 0.017 µM |
| CCC(C(=O)COc1c(F)c(F)cc(F)c1F)n1cc([C@](C)(CC(C)C)NCc2ccc3ncccc3c2)nn1 (stereo partly shown) | BESM |  | 72 h | > 10 µM |
| COc1cc(Nc2nccc(-c3cnn4nc(OC)ccc34)n2)cc(C(F)(F)F)c1 | NCI-H2110 | ATP luminescence |  | 0.63 µM |
| O=C(O)CCCc1ccccc1 | PSN1 | MTT | 72 h | > 50 µM |
| O=C(Nc1ccc2[nH]ncc2c1)c1cccc(NC(=S)Nc2ccc(F)cc2F)c1 | KM12 | ATP luminescence | 72 h | 30.6 µM |
| CCCCC(C(=O)COc1c(F)c(F)cc(F)c1F)n1cc([C@](C)(CC(C)C)NCc2ccc3ncccc3c2)nn1 (stereo partly shown) | BESM |  | 72 h | > 10 µM |
| O=C(Nc1ccccc1)Nc1cccc(C(=O)Nc2ccc3[nH]ncc3c2)c1 | KM12 | ATP luminescence | 72 h | > 50 µM |
| CCC(C(=O)COc1c(F)c(F)cc(F)c1F)n1cc([C@@](C)(NCc2ccc3ncccc3c2)C(C)C)nn1 (stereo partly shown) | BESM |  | 72 h | > 10 µM |
| COc1ccc2c(c1)/C(=N/NC(=O)c1cc3ccccc3[nH]1)C(=O)N2 | ZR75 |  |  | 17.9 µM |
| FC(F)(F)c1ccc(C(c2c[nH]c3ccccc23)c2c[nH]c3ccccc23)cc1 | PPC-1 | ATP luminescence | 22 h | 17.6 µM |
| CCCCC/C=C/C(=O)CCc1ccc(O)c(OC)c1 | COR-L23 | SRB |  | 16.2 µM |

| SMILES | cell line | assay | setting | IC50 |
| --- | --- | --- | --- | --- |
| CN1C(=O)/C(=N\NC(=O)c2cc3ccccc3[nH]2)c2ccccc21 | ZR75 |  |  | 1.53 µM |
| C[C@@H](Oc1cc(-c2cnn(C3CCNCC3)c2)cnc1N)c1c(Cl)ccc(F)c1Cl | Rh41 |  | 72 h | 0.45 µM |
| O=C1Nc2ccc(Br)cc2/C1=N/NC(=O)c1cc2ccccc2[nH]1 | ZR75 |  |  | 21.9 µM |
| CCC(C(=O)COc1c(F)c(F)cc(F)c1F)n1cc([C@@](C)(NCc2ccc3ncccc3c2)C2CCC2)nn1 (mixture of isomers) | BESM |  | 72 h | > 10 µM |
| O=C(Nc1ccc(I)cc1)Nc1cccc(C(=O)Nc2ccc3[nH]ncc3c2)c1 | KM12 | ATP luminescence | 72 h | > 50 µM |
| CC(C)C(=O)Nc1ccc([N+](=O)[O-])c(C(F)(F)F)c1 | Hep3B | CCK-8 | 48 h | > 50 µM |
| O=C1Nc2ccccc2/C1=N/NC(=O)c1cc2ccccc2[nH]1 | ZR75 |  |  | 22.7 µM |
| Cc1[nH]c2ccccc2c1CCNCc1ccc(/C=C/C(=O)NO)cc1 | A2780C/P | crystal violet | 48 h | 0.0088 µM |
| O=C1Nc2ccc(Cl)cc2/C1=N/NC(=O)c1cc2ccccc2[nH]1 | ZR75 |  |  | 18 µM |
| CN1CCN(CC(=O)Nc2cccc(C(=O)Nc3ccc4[nH]ncc4c3)c2)CC1 | KM12 | ATP luminescence | 72 h | > 50 µM |
| O=C(/C=C/C=C/c1ccc2c(c1)OCO2)N1CCCCC1 | COR-L23 | SRB |  | 74.8 µM |
| O=C(Nc1cccc(C(=O)Nc2ccc3[nH]ncc3c2)c1)Nc1ccccc1Cl | KM12 | ATP luminescence | 72 h | > 50 µM |
| CC1=CC(C)(C)N(Cc2ccccc2)c2ccc(O)cc21 | Hep3B | MTT | 72 h | 5.2 µM |
| O=C(Nc1cccc(C(=O)Nc2ccc3[nH]ncc3c2)c1)Nc1cccc(C(F)(F)F)c1 | KM12 | ATP luminescence | 72 h | 39.5 µM |
| COc1cc2nccc(Oc3ccc(NC(=O)C4(C(=O)Nc5ccc(F)cc5)CC4)cc3)c2cc1OC | Rh41 |  | 72 h | 2.4 µM |
